From publication PMC7355085 (ACS chemical neuroscience, 2016)
Where two headings read alike, the source gives them in different places.

Legend:
CDK5/p25 = CDK5/p25 (Homo sapiens, UniProt Q00535); experiment: ADP-Glo kinase luminescent assay, CDK5/p25 inhibition; type: biochemical
GSK3β [1] = target: T1, GSK3β (Homo sapiens, UniProt P49841); type: biochemical
CK2 = CK2 (Homo sapiens, UniProt P68400); experiment: Kinase selectivity panel; type: biochemical; settings: read-out: Inhibition against CK2
SH-SY5Y cells [2] = experiment: Aβ42-induced tau phosphorylation in SH-SY5Y cells; type: cell-based, human
How it was run: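 SH-SY5Y cells were seeded at 3 × 10^5 cells/mL in DMEM/F12 with 1% FBS. […] Lysates in pyrophosphate buffer pH 7.4, 10 μg/lane, 10% SDS-PAGE, PVDF; primary antibodies 2 h at room temperature; β-actin loading control.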

AKT1 = AKT1 (Homo sapiens, UniProt P31749); experiment: Kinase selectivity panel; type: biochemical; settings: read-out: Inhibition against AKT1
SH-SY5Y cells [3] = experiment: Cell viability / cytotoxicity assessment in SH-SY5Y cells; type: cell-based, human
other 18 kinases = experiment: Kinase selectivity panel; type: biochemical; settings: 224 μM; p > 0.05
GSK3β [4] = target: T1, GSK3β; experiment: GSK3β enzyme kinetics; type: biochemical; settings: noncompetitive inhibition with respect to ATP, GS2 constant at 17 μM, varying ATP
How it was run: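 Substrate GS2 held at 17 μM while ATP and test compound concentrations were varied. Vehicle was 5% DMSO. Quadruplicates from each of two independent experiments; means ± SEM.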

SH-SY5Y cells [5] = experiment: Morphological changes of SH-SY5Y cells; type: cell-based, human
How it was run: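 SH-SY5Y cultures (37 °C, humidified, 5% CO2) were examined by microscopy after 72 h. Conditions were 0.2% DMSO vehicle control, 10 μM Aβ42 alone, or test compound pretreatment followed by 10 μM Aβ42. Read-out was differentiation state and neurite extension or retraction.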

PKC = PKC (Homo sapiens, UniProt P17252); experiment: Kinase selectivity panel; type: biochemical; settings: read-out: Inhibition against PKC
SH-SY5Y cells [6] = experiment: Neuroprotection against Aβ42-induced cytotoxicity, cell viability assay; type: cell-based, human; settings: 1 112 μM; combinations with LiCl 10 mM or TDZD-8 10 μM; 10 μM Aβ42, 72 h
GSK3β [7] = target: T1, GSK3β; experiment: Promiscuous aggregation assay: GSK3β inhibition with Triton X-100; type: biochemical

T1 sequence (P49841 whole entry): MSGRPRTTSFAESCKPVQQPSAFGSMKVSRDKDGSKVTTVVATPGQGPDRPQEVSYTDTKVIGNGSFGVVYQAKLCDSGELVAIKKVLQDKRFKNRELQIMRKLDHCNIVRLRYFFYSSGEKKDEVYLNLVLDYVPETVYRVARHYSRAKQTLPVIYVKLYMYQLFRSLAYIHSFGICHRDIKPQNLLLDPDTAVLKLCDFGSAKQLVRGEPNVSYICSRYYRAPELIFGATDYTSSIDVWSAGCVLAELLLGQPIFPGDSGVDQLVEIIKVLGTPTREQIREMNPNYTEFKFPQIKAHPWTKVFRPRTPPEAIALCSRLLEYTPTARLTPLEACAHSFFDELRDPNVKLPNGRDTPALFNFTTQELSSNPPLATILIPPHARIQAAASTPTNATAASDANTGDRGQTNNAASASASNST
Chain of CDK5/p25 (Q00535 whole entry): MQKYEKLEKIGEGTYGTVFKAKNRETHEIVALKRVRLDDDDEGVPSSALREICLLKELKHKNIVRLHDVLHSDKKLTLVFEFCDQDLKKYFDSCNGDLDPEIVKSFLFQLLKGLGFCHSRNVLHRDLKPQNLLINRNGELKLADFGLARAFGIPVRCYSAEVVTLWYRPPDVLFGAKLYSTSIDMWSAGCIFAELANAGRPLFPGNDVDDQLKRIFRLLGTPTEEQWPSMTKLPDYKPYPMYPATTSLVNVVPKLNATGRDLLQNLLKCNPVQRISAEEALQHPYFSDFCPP
Chain of CDK5/p25 (Q15078 99-307 partner limits assumed): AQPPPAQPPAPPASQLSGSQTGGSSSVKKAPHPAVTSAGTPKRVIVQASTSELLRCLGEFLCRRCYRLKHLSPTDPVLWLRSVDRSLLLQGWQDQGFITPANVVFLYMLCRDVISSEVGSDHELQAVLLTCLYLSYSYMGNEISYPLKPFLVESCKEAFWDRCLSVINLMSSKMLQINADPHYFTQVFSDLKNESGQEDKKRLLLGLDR
Chain of AKT1 (P31749 whole entry): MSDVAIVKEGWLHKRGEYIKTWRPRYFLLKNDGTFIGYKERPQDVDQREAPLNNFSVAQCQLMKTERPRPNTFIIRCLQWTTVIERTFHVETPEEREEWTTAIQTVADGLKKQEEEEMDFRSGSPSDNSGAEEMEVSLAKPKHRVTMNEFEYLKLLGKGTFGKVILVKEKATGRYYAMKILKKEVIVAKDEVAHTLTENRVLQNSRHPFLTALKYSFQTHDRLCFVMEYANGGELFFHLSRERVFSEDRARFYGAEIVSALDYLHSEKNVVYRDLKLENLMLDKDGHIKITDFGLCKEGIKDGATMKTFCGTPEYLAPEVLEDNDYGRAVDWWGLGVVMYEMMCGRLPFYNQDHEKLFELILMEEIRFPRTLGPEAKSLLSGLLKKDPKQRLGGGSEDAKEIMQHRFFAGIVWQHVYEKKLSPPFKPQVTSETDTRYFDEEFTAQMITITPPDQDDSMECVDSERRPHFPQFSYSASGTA
Chain of CK2 (P68400 whole entry): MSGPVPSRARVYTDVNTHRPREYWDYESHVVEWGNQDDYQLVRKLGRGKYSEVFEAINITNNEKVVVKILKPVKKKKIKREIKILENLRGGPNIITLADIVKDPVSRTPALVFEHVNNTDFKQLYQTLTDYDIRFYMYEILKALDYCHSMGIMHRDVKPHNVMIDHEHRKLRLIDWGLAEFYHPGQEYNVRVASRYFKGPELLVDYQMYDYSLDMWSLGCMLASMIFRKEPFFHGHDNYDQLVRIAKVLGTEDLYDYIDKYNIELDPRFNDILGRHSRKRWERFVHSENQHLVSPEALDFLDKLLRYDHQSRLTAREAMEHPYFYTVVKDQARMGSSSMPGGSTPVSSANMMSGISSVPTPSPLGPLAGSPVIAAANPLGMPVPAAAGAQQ

Compound: 3’-methoxymaysin [Compound 2]
- IC50 (CDK5/p25; read-out: IC50, CDK5/p25): > 15000 µM
- IC50 (GSK3β [1]; read-out: IC50, GSK3β inhibition, 25 μM ATP, 1 h, room temperature): 288 µM

Compound: O=c1cc(-c2ccc(O)c(O)c2)oc2cc(O)c([C@@H]3O[C@H](CO)[C@@H](O)[C@H](O)[C@H]3O)c(O)c12 [Compound 1, isoorientin]
- inhibition at 224 µM (CK2): ~30%
- Levels of GSK3β pS9 and total GSK3β (SH-SY5Y cells [2]; co-incubation of 1 with 10 μM Aβ42, 72 h, compared to untreated cells, p > 0.05): No significant change
- inhibition at 224 µM (AKT1): ~30%
- Dose up to which no cytotoxicity to SH-SY5Y cells was noted (SH-SY5Y cells [3]; 72 h): > 896 µM
- Effect on cell proliferation (SH-SY5Y cells [3]; 72 h, without Aβ42): slightly stimulated cell proliferation
- Inhibition of other 18 kinases of the panel (other 18 kinases): did not significantly inhibit
- Ki (GSK3β [4]): 210 ± 22 µM
- Cell morphology (SH-SY5Y cells [5]; pretreatment of 28 μM 1 followed by 10 μM Aβ42, 72 h): Partial differentiated cells with extended neurites
- Cell morphology (SH-SY5Y cells [5]; pretreatment of 448 μM 1 followed by 10 μM Aβ42, 72 h): Protected differentiated cells with extended axons and dendrites
- inhibition at 224 µM (PKC): ~30%
- IC50 (CDK5/p25): > 15000 µM
- Neuroprotection against cell viability loss, single concentration (SH-SY5Y cells [6]): neuroprotection against cell viability loss
- IC50 (GSK3β [7]): 192 µM
- Decrease of GSK3β kinase activity (GSK3β [1]; 224 μM, compared to control (100% kinase activity), p < 0.0001): 52.4%

Compound: O=c1cc(-c2ccc(O)c(O)c2)oc2cc(O)cc(O)c12 [luteolin]
- IC50 (GSK3β [7]; IC50, GSK3β, with 0.01% Triton, with 0.01% Triton X-100): 32 µM
- IC50 (GSK3β [7]; IC50, GSK3β, without Triton, before addition of Triton X-100): 2 µM

Compound: β-Amyloid fragment peptide 1–42 [Aβ42]
- Increase of tau phosphorylation at pS199/pS202 relative to untreated cells (SH-SY5Y cells [2]; 10 μM Aβ42, 72 h): approximately 3.5 fold
- Increase of tau phosphorylation at pS396 relative to untreated cells (SH-SY5Y cells [2]; 10 μM Aβ42, 72 h): ~2.3 fold
- Inhibition of cell growth (SH-SY5Y cells [3]; 10 μM Aβ42): about 50%
- Cell morphology (SH-SY5Y cells [5]; 10 μM Aβ42 treatment, 72 h): Impaired and nondifferentiated cells with retracted neurites
